Assay outcomes deposited in PubChem BioAssay by several laboratories.
UPR XBP1 act = activators of adaptive XBP1 UPR arm, primary screen, cell-based, CHO-XBP1 luciferase reporter, luminescence, uHTS; activation, % at 20 µM; IRE1-XBP1 UPR activation; percent of tunicamycin response, DMSO as zero; 330,000 tested, 0.33% active;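 active = versus positive control, 20 µM dose yields 30% or more activation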;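 also: 100% = tunicamycin at 10 µg/mL and 0% = DMSO only wells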
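Material: CHO-XBP1 cells stably carrying IRE1-XBP1-driven luciferase reporter / Amount: 1000 cells per well / Compound: 20 µM, 1% DMSO / Times: 6 h treatment, 37 °C / Detection: luciferase luminescence / Measure: % activation of reporter signal versus tunicamycin and DMSO controls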
UPR CHOP act = activators of apoptotic CHOP UPR arm, primary screen, cell-based, CHO-CHOP luciferase reporter, luminescence, uHTS; UPR activation; percent of tunicamycin response over DMSO baseline; activation, % at 10 µM; 330,000 tested, 0.34% active; AID 449763, 2010;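 active = at 10 µM dose, activation of 40% or more, normalized to positive control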;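 also: 100% = tunicamycin at 10 µg/mL and 0% = DMSO alone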
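System: CHO-CHOP luciferase reporter cell line; amount: 500 cells/well; buffer or medium: F12 medium containing 10% fetal bovine serum; incubation: 6 h compound exposure at 37 °C after overnight seeding; measured by: luciferase luminescence after 10 min with Steady-Glo reagent; evaluation: % reporter activation, DMSO baseline versus tunicamycin full activation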
CHOP inhibitor = inhibitors of CHOP promoter induction, primary screen, cell-based, unfolded protein response, luciferase reporter; inhibition, % at 10 µM; CHO-K1 CHOP-promoter luciferase, tunicamycin-induced, 15-18 h; AID 2732, 2010; 220,000 tested, 3.8% active;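 active = compounds that reduced the stress-induced luciferase reporter signal by more than about 70% of percent inhibition, limit read from the data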;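 also: 0% = tunicamycin plus vehicle and 100% = wells without tunicamycin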
PvdQ acylase = P. aeruginosa PvdQ acylase inhibitors, primary screen, biochemical, fluorescence, plate reader and imaging, single point; PvdQ acylase [Pseudomonas aeruginosa LESB58]; purified PvdQ acylase; AID 488965, 2010; 340,000 tested, 0.063% active; inhibition, % at 10 µM; in the data active = inhibition above about 30%, passing the limit was not always enough;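 also: 0% = vehicle neutral wells and 100% = reference inhibitor wells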
CHOP confirm = retest of CHOP induction inhibitors, confirmation, cell-based; shares compounds with CHOP inhibitor; CHO-CHOP promoter luciferase reporter, tunicamycin-induced, luminescence; inhibition, % at 10 µM; 2,100 tested, 45% active; AID 504437, 2011;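 active = mean of three repeat readings of reporter signal inhibition above a set limit, cut at about 70% in these data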;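 also: 0% = tunicamycin plus vehicle and 100% = wells lacking tunicamycin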
Active calls of the source: *; nt = not tested or not shown. This is one part of a sample in which hits are shown more often than they occur.

SMILES	UPR XBP1 act	UPR CHOP act	CHOP inhibitor	PvdQ acylase	CHOP confirm
OC(CNCc1ccco1)Cn1c2ccc(Br)cc2c2cc(Br)ccc21 (centres undefined)	24	18	108*	-7	46
COc1ccc(-c2[nH]ncc2N=Nc2cc(C)cc(C)c2)cc1	2	2	104*	-2	102*
CC1CCC(C(C)C)C(OCC(O)CN2CCN(Cc3ccccc3)CC2)C1 (centres undefined)	-2	-1	99*	-16	104*
O=C(C1CC=CCC1)N1CCN(C(=O)C2CC=CCC2)CC1 (centres undefined)	0	4	-5	-6	nt
COCCn1c(SCC(=O)Nc2ccc(C)cc2C)nc2c(oc3ccccc32)c1=O	-1	-1	101*	-11	22
O=C1C=CC(=O)N1Nc1ccc(Br)cc1	1	1	-5	4	nt
Cn1cnc([N+](=O)[O-])c1S(=O)(=O)c1ccc(Cl)cc1	nt	nt	109*	8	116*
Cc1ccc(/C=C2\SC(=S)N(CCCC(=O)Nc3ccc(O)cc3)C2=O)cc1	-1	-7	100*	-25	114*
CCCCC1=CC2=C(c3ccco3)C(=O)C(C)(OC(=O)c3ccc(OC)cc3)C(=O)C2=CN1C1CCCCC1 (centres undefined)	0	0	101*	8	6
Cc1cc(C)cc(NC(=O)C(OC(=O)c2ccc(NC(=O)CC#N)cc2)c2ccccc2)c1 (centres undefined)	-1	-1	nt	-14	nt
CC(C)(C)c1ccc(S(=O)(=O)N2CCNC(=O)C2)cc1	-1	2	nt	-15	nt
CCOc1ccc(/C=N/NC(=O)Cc2csc(Nc3cccc(C(F)(F)F)c3)n2)cc1	-3	0	106*	-11	32
Cc1ccc(C2C(/C=C3/SC(=S)NC3=O)=C(c3cccs3)Oc3ccccc32)cc1 (centres undefined)	2	3	99*	7	-29
CNC(=O)COC(=O)c1ccccc1C(=O)c1ccc(Cl)c([N+](=O)[O-])c1	nt	nt	97*	-19	-57
Cc1ccc(NC(=O)[C@H](C)NC(=O)C2CCN(C(=O)[C@@H](N)CC(C)C)CC2)cc1	4	1	nt	-12	nt
Cc1ccc2oc(-c3cccc(NC(=O)Cc4cccs4)c3)nc2c1	-1	5	98*	-11	26
Clc1ccc(Cn2cc(/C=N/n3cnnc3)c3ccccc32)c(Cl)c1	1	0	108*	5	49
O=C1c2ccc3c4c(ccc(c24)C(=O)N1c1cccc(O)c1)C(=O)N(c1cccc(O)c1)C3=O	-2	1	101*	-5	86*
CCN(CC)c1ccc(NC(=O)Nc2cccc3ccccc23)cc1	1	6	nt	-8	nt
Cc1nc(NC(=O)CSc2nc3cccnc3n2Cc2ccccc2)sc1C	8	0	104*	-4	91*
O=C(Nc1ccc(-c2nc3ccccc3o2)cc1)c1ccc(N2CCOCC2)c([N+](=O)[O-])c1	-6	-6	101*	-11	114*
COc1ccc(C)cc1N1C(=N)/C(=C2/Nc3ccccc3S2)C(c2ccccc2)C1=O (centres undefined)	nt	nt	98*	12	-15
Cc1cc(C)c(/C=N/NC(=O)c2nnn(-c3nonc3N)c2COc2ccc(F)cc2)c(C)c1	-1	2	-6	nt	nt
Cc1cc(N/N=C/c2cccc([N+](=O)[O-])c2)nc(-n2nc(C)cc2C)n1	1	0	36	5	nt
Cc1ccc(S(=O)(=O)Nc2ccc(Cl)cc2)cc1NC(=O)c1cc2c(s1)CCCC2	-4	2	104*	-13	66
CCNC(=S)Nc1nc2c(cc1C(=O)OCC)CCCC2	1	3	40	-8	nt
O=C(Nc1ccc(Cl)c(-c2nc3ccccc3[nH]2)c1)c1ccc2c(c1)OCO2	5	2	64	-4	nt
Cc1ccc(NC(=O)Nc2nnc(-c3ccncc3)s2)cc1C	3	1	104*	-5	68
O=C(CCCCCn1c(=S)[nH]c2ccc(N3CCOCC3)cc2c1=O)NCc1ccc(Cl)cc1	7	0	43	-17	nt
